The source made the active and inactive calls. The calls are words filed in the database; no cut-off is given here.
Key:
L1210 [1] = test: Inhibition of RNA synthesis in L1210 cells by the compound was determined the reduced incorporation of [5-3H]-Urd into RNA at the concentration of 100 uM; NI denotes no inhibition; format: functional, cell-based; details: Mus musculus
In short: (§1)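 Cultured L1210 cells exposed to drug at 25, 50 or 100 µM. Label incorporation measured: [3H]dThd into DNA, [5-3H]Urd into RNA, [4,5-3H]L-Leu into protein. Values are percent inhibition of incorporation.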

B-cell = test: Compound was tested for its cytotoxicity against B- cell line (Wi-L2 B -lymphoblasts); format: functional, cell-based; details: Homo sapiens
In short: (§2)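 Cells seeded at 1 × 10^5/mL in RPMI 1640 with 10% fetal calf serum, 2 mM L-glutamine and increasing drug concentrations. Cultured 3 days under 95% air/5% CO2. Viable cells counted microscopically after adding 0.1% erythrocin B, relative to drug-free cultures. Points are mean ± SEM, except the adenosine kinase-deficient mutant, which used duplicates.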

L1210 [2] = test: Inhibition of DNA synthesis in L1210 cells by the compound was determined the reduced incorporation of incorporation of [3H]dThd into DNA at concentration of 25 uM; format: functional; details: Mus musculus; in short: as §1
Wild type T- cell line = test: Compound was tested for its cytotoxicity against wild type T- cell line; format: functional, cell-based; details: Homo sapiens; in short: as §2
L1210 [3] = test: Effect of compound on macromolecular synthesis in L1210 cells in culture; 8.5-17uM; format: functional, cell-based; details: Mus musculus
L1210 [4] = test: Compound was tested for its ability to inhibit the incorporation of [3H]dThd into DNA at concentration of 100 uM; format: functional; details: Mus musculus; in short: as §1
L1210 [5] = test: Inhibition of DNA synthesis in L1210 cells by the compound was determined the reduced incorporation of incorporation of [3H]dThd into DNA at concentration of 50 uM; format: functional; details: Mus musculus; in short: as §1
L1210 [6] = test: Inhibition of protein synthesis in L1210 cells by the compound was determined the reduced incorporation of [4,5-3H]L-Leu into protein; format: functional, Mus musculus; in short: as §1
T-cell = test: Compound was tested for its cytotoxicity against T- cell line; format: functional, cell-based; details: Homo sapiens; in short: as §2
[7] = Compound was tested for its cytotoxicity against MGL-8 B -lymphoblasts; format: functional, Homo sapiens; in short: as §2

IC50 (L1210 [3]) [nM] | SMILES | inhibition (L1210 [1]) | IC50 (B-cell) [nM] | inhibition at 25 µM (L1210 [2]) [%] | IC50 (Wild type T- cell line) [nM] | inhibition at 100 µM (L1210 [4]) [%] | inhibition at 50 µM (L1210 [5]) [%] | Inhibition (L1210 [6]) [%] | IC50 (T-cell) [nM] | IC50 [7] [nM]
8500 | Nc1nc(O)c2ncn([C@@H]3O[C@H](CO)[C@@H](O)[C@@H]3F)c2n1 [F-ARAG] | inactive | ~750 | 12 | ~200 | 76 | 62 | 17 |  | 
 | Nc1nc2c(ncn2[C@@H]2O[C@H](CO)[C@@H](O)[C@H]2O)c(=O)[nH]1 [GUANOSINE] |  |  |  |  |  |  |  | 100 | 7000

From ChEMBL document CHEMBL1123373, “9-(2-Deoxy-2-fluoro-beta-D-arabinofuranosyl)guanine: a metabolically stable cytotoxic analogue of 2'-deoxyguanosine” (J Med Chem, 1986)
